Compounds with a hit are over-represented: about 3.7% of the library has one in this group of screens.
KCC2 mod: modulates chloride dependent transport by human KCC2; Q9H2X9; KCC2 cells, thallium flux FluoZin-2 fluorescence; B-score of Tl+ flux slope (higher = more flux/activation; lower = inhibition) at 10 µM; 190,000 tested, 2.2% active;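 active means thallium flux slope and its plate-corrected score both differing from the plate sample mean at a set confidence after two filtering rounds, in either direction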;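 further: slope of fluorescence scaled to starting intensity during 10 to 20 s after thallium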
Arbovirus inh: blocks arbovirus infection | arbovirus infection cell-based antiviral screen | inhibition, % at 10 µM | 200,000 tested, 0.37% active | AID 1251; in the data active means inhibition above about 30%
Mdm2 ligase inh: inhibitors of human Mdm2 E3 ubiquitin ligase; Q00987; cell-based MDM2 ubiquitination luciferase reporter, 2 h; 0 = plate control, 100 = twice control, blank-subtracted; signal enhancement, % at 5 µM; 210,000 tested, 0.11% active; AID 1230;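 active means signal enhancement of 30% or more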;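 further: luminescence tracks abundance of the self-degrading MDM2-luciferase fusion protein; higher signal means inhibition of MDM2 E3 ligase activity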
Target sequence (Q00987 whole entry, looked up, the tested form may be a part): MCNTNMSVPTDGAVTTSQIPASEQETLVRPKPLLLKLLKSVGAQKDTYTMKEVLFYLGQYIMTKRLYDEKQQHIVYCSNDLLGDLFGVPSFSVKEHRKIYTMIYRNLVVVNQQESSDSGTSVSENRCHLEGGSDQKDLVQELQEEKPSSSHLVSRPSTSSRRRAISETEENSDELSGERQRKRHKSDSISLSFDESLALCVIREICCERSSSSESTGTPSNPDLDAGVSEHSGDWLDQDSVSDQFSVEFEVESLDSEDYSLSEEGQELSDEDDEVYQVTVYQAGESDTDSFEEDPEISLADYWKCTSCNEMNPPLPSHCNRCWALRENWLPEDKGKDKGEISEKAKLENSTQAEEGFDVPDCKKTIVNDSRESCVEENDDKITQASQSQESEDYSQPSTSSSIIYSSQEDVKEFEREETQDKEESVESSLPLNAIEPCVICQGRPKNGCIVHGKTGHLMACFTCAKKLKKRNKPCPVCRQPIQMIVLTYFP
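Assay system: mammalian cells stably expressing self-ubiquitinating, self-degrading MDM2 E3–luciferase fusion. Quantity: 2000 cells in each well. Medium: DMEM culture medium. Compound dosing: single-point 5 µM. Timing: cell settling 4 h, compound treatment 2 h, both 37 °C. Technique: luciferase luminescence. Read-out basis: percent signal gain over controls, blank-subtracted. Benchmarks: plate controls and plate blanks.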
ROMK mod: modulates human ROMK potassium channel activity. P48048. 130,000 tested, 2% active. Tet-inducible ROMK, thallium flux fluorescence; actives lie on both sides. B-score at 10 µM;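 active means signal ratio slope over the read window, or its plate-corrected B-score, at least 3 SD from the plate mean, either direction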;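 further: B-score of the F/F0 ratio slope over 7 to 12 s after thallium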
Calpain2 inh: calpain II (pig) inhibition; purified calpain II, fluorogenic peptide substrate, 30 min; inhibition, % at 16 µM; 220,000 tested, 0.37% active; AID 1236;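 active means inhibition above about 50%, limit read from the data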
PKD1 kinase inh: PKD1 (human) kinase inhibition | inhibition, % (concentration not given with the values) | PKD1 kinase fluorescence polarization assay | AID 797 | 200,000 tested, 0.056% active | Q15139; in the data active means inhibition above about 50%
* hit, by the source's call; i = inactive; . = not tested or not shown.

SMILES	KCC2 mod	Arbovirus inh	Mdm2 ligase inh	ROMK mod	Calpain2 inh	PKD1 kinase inh
COc1cccc(/C=N/NC(=O)c2ccc([N+](=O)[O-])cc2Cl)c1O	-0.28	-20	-1	-0.077	13	1
CCCn1c(NC(=O)c2ccccc2)nc2ccccc21	9.9*	-16	-4	.	-29	5
CC(=O)Nc1ccc(S(=O)(=O)Nc2cccc(-c3cn4cccnc4n3)c2)cc1	0.065	4	-8	-0.93	i	-1
CN(C1CCCCC1)S(=O)(=O)c1ccc2[nH]c(=O)oc2c1	0.0069	.	-10	-0.15	-17	.
O=C(NCC1CCCO1)C1CCCCN1S(=O)(=O)c1ccc(F)cc1 (stereo unspecified)	-0.72	6	4	0.52	-22	-4
Cc1nnc(SCCn2c(N3CCN(c4ccccc4)CC3)nc3c2c(=O)n(C)c(=O)n3C)s1	.	4	.	.	.	.
CC(=O)CCn1cc([N+](=O)[O-])nc1C	-0.49	.	-10	0.89	21	.
COc1cccc(C(=O)NC(=S)Nc2ccc([N+](=O)[O-])cc2C)c1	6.6*	-17	-2	.	-7	-3
Cc1ccc(C)c(N(C(=O)Cc2cccs2)C(C(=O)NC2CCCC2)c2ccc(C)o2)c1 (stereo unspecified)	.	-4	6	.	53*	4
Cc1ccc(N(C(=O)CNC(=O)c2ccco2)C(C(=O)NC2CCCC2)c2cccnc2)cc1C (stereo unspecified)	-0.37	-2	-9	.	-15	-12
Cc1cc(C)n2nc(C(=O)N/N=C/c3cccc(Cl)c3)nc2n1	-0.03	.	-6	.	9	.
N#C/C=C1/NC(=O)c2ccccc2S1	19*	3	-4	0.72	16	-2
CCC1CCCCN1C(=O)c1ccc(OC2CCN(C(=O)C3CC3)CC2)cc1 (stereo unspecified)	0.93	-4	.	0.0023	57*	1
CC(=O)c1cn(-c2ccc(Cl)cc2)c(=O)n(Cc2ccc(Br)cc2)c1=O	0.78	5	2	-0.09	-22	-7
CCCc1cc(=O)n2c([nH]c3ccccc32)c1C#N	.	-21	.	-2.3	i	-8
CCOC(=O)CC(=O)CSc1nc2c(sc(=S)n2-c2ccc(OCC)cc2)c(=O)[nH]1	-2.4	60*	-9	-1.6	7	-19
CCNc1ccc2noc3c2c1C(=O)c1ccccc1-3	-1.3	-19	-8	.	-6	41
COc1cccc(N2CCN(C(=O)CCCCCNc3nc(=S)[nH]c4ccccc34)CC2)c1	-1.8	9	-7	-1.4	-14	15
N#CCCN(Cc1ccccc1)C(=S)NC(=O)c1ccccc1	.	-2	-3	.	-22	0
CNC(=S)NNC(=O)c1ccccc1Cl	.	.	-8	.	-1	.
O=C1c2ccccc2C(=O)c2c1cccc2N1CCCC1	-0.54	-12	4	0.71	51*	4
CCOC(=O)c1ccc(NC(=O)CC2S/C(=N/N=C/c3c[nH]c4ccccc34)NC2=O)cc1 (stereo unspecified)	-0.99	31*	-3	0.59	-30	-3
NC(=O)Nc1ccc(C(=O)OCC(=O)Nc2cccc(S(=O)(=O)NC3=NCCCCC3)c2)cc1	-0.23	.	.	.	2	.
Cc1ccccc1CSc1nnc(NC(=O)C2COc3ccccc3O2)s1 (stereo unspecified)	.	48*	-18	-0.51	7	-7
Cn1c(OCc2cccnc2)nc2c1c(=O)n(Cc1ccc(Cl)cc1)c(=O)n2C	-1.2	.	.	-1.4	.	-6
SMILES	KCC2 mod	Arbovirus inh	Mdm2 ligase inh	ROMK mod	Calpain2 inh	PKD1 kinase inh
Cc1cc(NS(=O)(=O)c2ccc(NC(=S)NC(=O)c3ccc(C(C)(C)C)cc3)cc2)no1	.	23	-18	1	63*	6
Cc1ccc(S(=O)(=O)Nc2cccc3ncccc23)s1	52*	-46	-27	-0.052	-48	-6
Nc1cc(C(=O)O)ccc1Sc1ccccc1C(=O)O	1.4	2	-25	0.43	20	0
COc1cccc(Sc2ccccc2/C=N/NC(N)=O)c1	0.41	-18	-16	-0.047	-1	2
O=C(Nc1nc(-c2cc(F)ccc2F)cs1)C1=NN(c2ccccc2)C(=O)CC1	-0.93	10	-20	0.26	-62	-7
O=C(CSc1cccc[n+]1[O-])Nc1ccc(C(F)(F)F)cc1[N+](=O)[O-]	1.2	4	-20	-0.1	37	7
O=C(Nc1cccc(C(F)(F)F)c1)c1cc(S(=O)(=O)N2CCCCC2)ccc1N1CCOCC1	-0.97	3	38*	.	8	-11
CCOc1ccc(/C=N/NC(=O)Cc2cccs2)cc1	0.31	.	-10	.	-5	.
O=C(NC(=S)Nc1ccccn1)c1ccco1	10*	-14	-16	.	14	15
OCc1nc2ccccc2n1CCCOc1ccc(Br)cc1	-2.9*	11	1	.	-8	3
COC(=O)[C@H](Cc1ccccc1)NC(=O)O[C@@H]1C(=O)c2cc(OC)ccc2O[C@H]1c1ccc(OC)c(Br)c1	0.056	32*	.	0.0097	-113	1
CCOc1ccc(CNc2ccc3c(c2)nc(C)n3C)cc1	-0.27	44*	-3	.	-30	-2
O=c1/c(=C\c2cc([N+](=O)[O-])cc([N+](=O)[O-])c2O)sc2nc3ccccc3n12	-3.3*	15	-9	-2	19	-1
O=C(NN=C1c2ccccc2-c2ccccc21)c1cccc(Br)c1	60*	-17	-11	.	-8	2
Cc1ccc2sc(NNC(=O)c3cc(=O)c4ccccc4o3)nc2c1C	-3.3*	-17	-13	.	11	0
S=c1[nH]nc(-c2ccco2)n1/N=C/c1ccc(Cl)cc1Cl	16*	7	-4	.	-24	7
CC(C)Cn1c(N)c(C(=O)COC(=O)c2cnc(Cl)c(Cl)c2)c(=O)n(C)c1=O	-0.9	5	-4	-1.5	63*	2
COc1ccc(C)cc1S(=O)(=O)N(C)CC(=O)NC1CCCCC1	1.3	2	30*	-0.25	-3	3
COc1cc(N/C=C(\C(C)=O)c2ccccc2)cc(OC)c1	.	-4	1	.	65*	-15
CC1(C)NC(=O)N(CC(O)COc2ccc(-c3ccccc3)cc2)C1=O (stereo unspecified)	.	-1	-8	-1.3	-12	7
O=C(CSc1ccc(-c2ccc(F)cc2)nn1)N1CCN(c2ccccc2)CC1	-0.81	-4	-13	.	16	-7
CCCC(Oc1ccc(Br)cc1)c1nc2c3cc(OC)c(OC)cc3nc(=S)n2[nH]1 (stereo unspecified)	-2.9	-24	-1	-0.022	0	3
CCN(CC)C(=O)CN(c1cc2c(cc1OC)oc1ccccc12)S(=O)(=O)c1ccccc1	-1.2	-2	-10	-4.6*	34	1
Cc1c(Nc2scc(-c3ccccc3)[n+]2-c2ccccc2)c(=O)n(-c2ccccc2)n1C	-0.18	-6	-16	-1.4	2	4
O=C(CSc1ccc2nnc(-c3ccncc3)n2n1)Nc1nccs1	1.7	6	-6	1.4	65*	0

Bioassay records from PubChem BioAssay.
